High-throughput results: PubChem BioAssay, Johns Hopkins Ion Channel Center
Compounds with a hit are over-represented: about 3.5% of the library has one in this group of screens.
MrgX1 antagonist: antagonists of human MrgX1 receptor, primary screen, HEK293 cells, Fluo-4 calcium flux; Mas-related G-protein coupled receptor member X1 (Homo sapiens), Q96LB2; BAM8-22 antagonism; hits give low values; B-score at 10 µM; 310,000 tested, 1.3% active;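 active = calcium-response B-score plate-corrected more than 3 library SD below zero, starting fluorescence within 5 deviations, no agonist response on first addition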;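 note: peak minus trough fluorescence over baseline after final BAM8-22 challenge near maximal dose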
Target sequence (Q96LB2 whole entry, looked up): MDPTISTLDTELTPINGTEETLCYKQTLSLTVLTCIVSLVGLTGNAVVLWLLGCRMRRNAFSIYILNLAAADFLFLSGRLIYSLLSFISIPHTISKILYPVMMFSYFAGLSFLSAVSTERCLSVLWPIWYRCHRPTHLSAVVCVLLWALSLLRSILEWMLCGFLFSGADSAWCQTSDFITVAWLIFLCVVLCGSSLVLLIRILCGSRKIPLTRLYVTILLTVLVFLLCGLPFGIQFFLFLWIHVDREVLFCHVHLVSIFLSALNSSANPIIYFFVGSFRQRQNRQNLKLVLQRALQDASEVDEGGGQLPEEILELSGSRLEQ
RGS4 inh: RGS4 inhibitors, primary screen, cell-based, HEK293 M3R inducible RGS4, calcium flux; Fluo-4 calcium flux; hits give high values; triggered by carbachol at its EC20; B-score at 10 µM; 310,000 tested, 0.45% active; AID 463165, 2010;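 active = B-score, a plate-corrected calcium signal, over three deviations above library mean, with baseline fluorescence within five deviations of library mean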;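 note: RGS4 expression induced by doxycycline in cells with stable M3 receptor; B-score is computed from the integrated fluorescence ratio over baseline after carbachol; higher B-score means a larger calcium signal and so more RGS4 inhibition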
Target sequence (P49798 whole entry, looked up): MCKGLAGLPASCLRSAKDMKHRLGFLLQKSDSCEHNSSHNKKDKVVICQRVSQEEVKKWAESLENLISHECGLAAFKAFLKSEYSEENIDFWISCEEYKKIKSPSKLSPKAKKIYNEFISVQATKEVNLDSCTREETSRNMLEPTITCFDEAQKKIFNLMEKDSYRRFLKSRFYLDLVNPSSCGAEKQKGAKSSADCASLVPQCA
RGS4 pot: RGS4 potentiators or activators, primary screen, cell-based, HEK293 M3R inducible RGS4, calcium flux. carbachol calcium flux Fluo4; hits give low values. B-score at 10 µM. 310,000 tested, 0.92% active;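 active = B-score of the integrated calcium signal more than 4 SD below the library mean, with starting fluorescence not abnormally high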;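 note: negative B-score means reduced calcium response which marks RGS4 activation or potentiation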
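System – HEK293 FlpIn-TREx cells, stable M3R, doxycycline-inducible RGS4 · Reagent – ECmax carbachol challenge · Times – compound preincubation 20 min at room temperature before agonist · Technique – Fluo4 fluorescence kinetic imaging of calcium · Measure – B score of integrated Fluo4 ratio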
MrgX1 ag: agonists of human MrgX1 receptor, primary screen, HEK293 cells, Fluo-4 calcium flux | AID 588627, 2011 | Mas-related G-protein coupled receptor member X1 (Homo sapiens), Q96LB2 | 310,000 tested, 0.44% active | Fluo-4 calcium fluorescence, agonist mode; hits give high values | B-score at 10 µM;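 active = calcium response B-score plate-corrected fluorescence ratio at least 3 library SD, with starting fluorescence B-score inside 5 SD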
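Material: HEK293 cells stably expressing human MrgX1 receptor | Quantity: 15,000 cells per well | Times: Cells plated overnight, dye loaded 0.5 h 37 °C, 0.5 h room temperature | Measured by: Kinetic Fluo-4 NW fluorescence of intracellular calcium | Control set: Positive and negative controls per plate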
MrgX1 allo act: positive allosteric modulators of MrgX1, primary screen, HEK293 cells, Fluo-4 calcium flux; B-score at 10 µM; Mas-related G-protein coupled receptor member X1 (Homo sapiens), Q96LB2; FDSS; hits give high values; 310,000 tested, 0.63% active;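 active = plate-corrected calcium response at least 3 library SD above typical, normal starting fluorescence, not activating the receptor alone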;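 note: compound read alongside a low EC10 to EC30 dose of BAM8-22 agonist; peak minus trough fluorescence over baseline measured at the second addition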
Hits are given with their value; - = inactive; . = no result shown.

SMILES | MrgX1 antagonist | RGS4 inh | RGS4 pot | MrgX1 ag | MrgX1 allo act
Cc1ccc2nc(N(CCCN(C)C)C(=O)c3ccc(S(=O)(=O)N4CCc5ccccc5C4)cc3)sc2c1 | - | - | -7.8 | - | -
CCOC(=O)Cn1cc(C(=O)c2ccco2)c2ccccc21 | - | - | - | - | -
COc1ccc2oc(C(=O)N(Cc3ccco3)Cc3cccs3)c(C)c2c1 | - | - | - | - | -
COc1ccc(C)cc1S(=O)(=O)N(C)CC(=O)NCc1ccccn1 | - | - | - | - | -
CC(=O)OCC1O[C@@H](O[C@@H]2C[C@H]3C(C)(C)[C@H](OC(C)=O)CC[C@]3(C)[C@H]3CC[C@]45C[C@]4(CC[C@H]5[C@@H](C)C[C@@H](O)[C@H](O)C(C)(C)O)[C@@]32C)[C@H](O)[C@@H](O)[C@@H]1O (some centres undefined) | - | - | - | 42 | -
COC(=O)CNc1cc(S(=O)(=O)N2CCCCC2)ccc1Oc1ccc(C(=O)OC)cc1 | - | - | - | - | -
O=C(CCS(=O)(=O)Cc1ccc(Cl)cc1)NCCCN1CCN(c2ccccc2F)CC1 | - | - | -10 | - | -
COC(=O)C1=C(C)NC(C)=C(C(=O)OCC(C)C)C1c1ccccc1[N+](=O)[O-] (centres undefined) | - | - | - | 31 | -
CC1(C)CCCN(Cc2c(O)ccc3c(=O)c(-c4nc5ccccc5s4)c(N)oc23)C1 | - | - | - | - | -
CC1Cc2c([nH]c3ccccc23)C2c3ccccc3CN12 (centres undefined) | - | - | - | - | -
COc1cc(/C=C2/C(=N)N3C(=NC2=O)SN=C3S(=O)(=O)C(C)C)ccc1OS(=O)(=O)c1ccccc1 | - | - | - | - | 13
Cc1cc(NC(=O)CSc2nnc(-c3cccs3)n2N)no1 | - | - | - | - | -
COc1ccc(S(=O)(=O)N(CC(C)C)C2CCS(=O)(=O)C2)cc1OC (centres undefined) | - | - | - | - | -
O=c1c2ccccc2c(/C=N/NS(=O)(=O)c2ccccc2)c(O)n1-c1ccccn1 | - | - | - | 52.5 | -
Cc1nc2nc(CNC(=O)OC(C)(C)C)nn2c(C)c1CCC(=O)Nc1ccc2c(c1)OCO2 | - | - | - | - | -
COCCCn1c(=O)c2sccc2n2c(CCCC(=O)NCc3cccc(OC)c3)nnc12 | - | - | - | - | -
COc1ccc(C2C(C#N)=C(N)SC(N)=C2C#N)cc1OC | -4.6 | - | - | - | -
CCc1nnc(NC(=O)CCN2C(=O)C3CCCCC3C2=O)s1 (centres undefined) | - | - | - | - | -
Nc1cccc(-c2csc(-n3ncc(C(=O)O)c3C(F)(F)F)n2)c1 | - | - | - | - | -
O=C(CC(Sc1ccc(Br)cc1)C(=O)O)c1ccc(F)cc1 (centres undefined) | - | 6.3 | - | - | -
COc1cc2nc(Nc3cccc(F)c3)nc(N)c2cc1OC | - | - | -7 | - | -
O=C1/C(=C/c2ccccn2)SC(=S)N1NS(=O)(=O)c1ccccc1 | -5.3 | - | - | - | 8.9
CC(=O)OC1COC(OC2C(O)C(C)OC(OC3C(OC4CCC5(C)C(CCC6(C)C5CC=C5C7CC(C)(C)CCC7(C(=O)O)CCC56C)C4(C)CO)OCC(O)C3O)C2O)C(O)C1OC(C)=O (centres undefined) | - | . | . | 219 | -
CNC[C@H](CC1CCCCC1)NC[C@H](Cc1ccccc1)NCCC12CC3CC(CC(C3)C1)C2 | -9.5 | - | -8.9 | - | 7.7
CN(C)S(=O)(=O)c1ccc(NC(=O)CCCNC(=O)c2ccc(Cl)cc2)cc1 | - | - | - | - | -
SMILES | MrgX1 antagonist | RGS4 inh | RGS4 pot | MrgX1 ag | MrgX1 allo act
O=[N+]([O-])c1ccc(N/N=C/c2ccc[nH]2)cc1 | - | . | . | 27.1 | -
COCC(=O)N(Cc1cc2ccc(C)cc2[nH]c1=O)c1ccc(C)cc1C | - | - | - | - | -
CCOc1cccc2c1OC(c1cc(OC)c(OC)c(OC)c1)N1N=C(c3ccc(C)o3)CC21 (centres undefined) | -5.81 | - | - | - | -
CCCCc1ccc(C2C(C#N)=C(N)SC(N)=C2C#N)s1 | -9.6 | . | . | - | -
CN1CCN(C2=Nc3cc(Cl)ccc3Nc3ccccc32)CC1 | - | - | -7.5 | - | -
CCOC(=O)c1cnc2c(C)c(Cl)ccc2c1NCCCN1CCOCC1 | - | - | - | - | 9.1
O=C1c2ccccc2C(=O)N1Nc1ccccc1 | - | - | - | - | -
CC(C)NCC(O)c1ccc(O)c(O)c1 (centres undefined) | - | - | - | 33 | -
CCOc1cccc(CNc2ccc(O)cc2)c1OCc1ccc(Cl)cc1Cl | - | - | - | - | -
O=C(OCC1OC(n2ncc(=O)[nH]c2=O)C(OC(=O)c2ccccc2)C1OC(=O)c1ccccc1)c1ccccc1 (centres undefined) | - | - | -7.2 | - | -
O=C(c1cccc(Cl)c1)C1CCCN(S(=O)(=O)c2ccccc2)C1 (centres undefined) | - | - | - | - | -
O=c1[nH]c(Cc2ccccc2)nc2c1oc1ccccc12 | - | - | - | - | -
CCCOc1ccc(/C=C2/C(=O)ON=C2C)cc1Cl | - | - | - | - | -
C=CCn1c(SCc2ccc(C#N)cc2)nnc1-c1cccc(Cl)c1 | - | - | - | - | -
CCOC(=O)c1c(C)[nH]c(C(=O)/C(C#N)=C/c2ccc(OCC)cc2)c1C | - | - | -7.6 | - | -
CCN(CC(=O)Nc1cc(Cl)ccc1C)C(=O)CCS(=O)(=O)c1ccc(Cl)cc1 | - | - | - | - | -
OC(CCN1CCCC1)(c1ccccc1)C1CCCCC1 (centres undefined) | - | - | - | - | -
COc1ccc(OC)c(S(=O)(=O)ON2C(=O)c3ccccc3C2=O)c1 | - | - | - | - | -
Cc1cc(C)n2nc3nc(N4CCCCC4)nc(-c4ccco4)c3c2n1 | -4.7 | - | - | - | -
COc1c2c(nc3occc13)C(CC=C(C)C)(OC)C(=O)C=C2 (centres undefined) | - | - | - | - | 12
CCOC(=O)C1(Cc2ccccc2)CCN(Cc2ccc3c(c2)OCCO3)CC1 | - | - | - | - | -
CCCCC(=O)NC(=S)Nc1cccc(NC(=O)CC)c1 | - | - | - | - | -
O=C(Cc1ccc(Cl)cc1)N1CCN(C(=O)c2ccco2)CC1 | - | - | - | - | -
Cc1ccc2nc(N3C(=O)C(O)=C(C(=O)c4cc5ccccc5o4)C3c3cccs3)sc2c1 (centres undefined) | -5.65 | - | - | - | -
COc1ccccc1C(=O)NNC1=C(C(=O)C(F)(F)F)CCC1 | - | - | - | 39.2 | -
O=C(NC1CCCCC1)C1COc2ccccc2O1 (centres undefined) | - | - | -7.56 | - | -
O=C1CCC(/C=C/c2ccccc2)=NN1Cc1ccccc1 | - | - | - | - | 10.2
O=C(CCl)c1cc2c3c(c1)CC(=O)N3CCC2 | - | 17.3 | - | 27 | -
CCS(=O)(=O)N1Cc2ccccc2CC1C(=O)Nc1nnc(SCc2ccc(F)cc2)s1 (centres undefined) | - | - | - | - | -
